Reference: ChEMBL document CHEMBL1122945, “Synthesis and antitumor activity of a series of ftorafur analogues: the effect of varying electronegativity at the 1'-position” (J Med Chem, 1985)

Assays:
[1] = Evaluated in vitro for the Cytotoxic activity in the L1210 cell culture screen at 100 uM Maximum cell kill in a 72-h period; type: cell-based; conditions: mouse, L1210 cells; read-out: Inhibition
Method in brief: (§1)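 Compounds were suspended or dissolved in sterile 5 mM phosphate-buffered saline, sonicated 3 min, then serially diluted. L1210 cells were kept in suspension culture in RPMI-1640 with 10% fetal calf serum, penicillin and streptomycin at 37 °C, 98% humidity, 5% CO2. Exponentially growing cells (4 × 10^5 cells/mL) were exposed to compound. Read-out was percent inhibition versus control at maximum cell kill within 72 h, N = 9.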

[2] = Evaluated in vitro for the Cytotoxic activity in the L1210 cell culture screen at 10 uM Maximum cell kill in a 72-h period; type: cell-based; conditions: mouse, L1210 cells; read-out: Inhibition; method in brief: as §1
P388 [3] = assay: Evaluated for the antitumor activity in the P388 lymphocytic leukemia in female CDF1 mice injected intraperitoneally with 10 E-6 tumor cells dosed for 9 days at 20 mg/kg; no significant activity; type: functional, Mus musculus; conditions: route intraperitoneal
Method in brief: (§2)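 P388 leukaemia screen run to NIH protocol in female CDF1 mice (~25 g). 1 × 10^6 cells were given ip on day 0, and compounds were dosed on days 1–9. Six mice per group, with 5-FU and fluorodeoxyuridine as positive internal standards. T/C values were calculated, and T/C above 125% counted as significant activity.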

[4] = Evaluated in vitro for the Cytotoxic activity in the L1210 cell culture screen at 1 uM Maximum cell kill in a 72-h period; type: cell-based; conditions: mouse, L1210 cells; read-out: Inhibition; method in brief: as §1
P388 [5] = assay: Average days survival of female CDF1 mice bearing lymphocytic leukemia, when 10 E-6 tumor cells were injected intraperitoneally, dosed for 9 days at 20 mg/kg.; type: functional, Mus musculus; conditions: route intraperitoneal
Method in brief: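 P388 lymphocytic leukemia screen per NIH protocol in female CDF1 mice (~25 g), six per group. 1 × 10^6 cells injected ip on day 0. Compound given at 20 mg/kg on days 1–9. Survival of treated mice recorded and T/C calculated, with T/C above 125% taken as significant. 5-FU and fluorodeoxyuridine served as positive internal standards.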

P388 [6] = assay: Evaluated for the antitumor activity in the P388 lymphocytic leukemia in female CDF1 mice injected intraperitoneally with 10 E-6 tumor cells dosed for 9 days at 20 mg/kg; type: functional, Mus musculus; conditions: route intraperitoneal; method in brief: as §2
P388 [7] = assay: Evaluated for the antitumor activity in the P388 lymphocytic leukemia in female CDF1 mice injected intraperitoneally with 10 E-6 tumor cells dosed for 9 days at 20 mg/kg;; type: functional, Mus musculus; conditions: route intraperitoneal; method in brief: as §2
[8] = Evaluated in vitro for the Cytotoxic activity in the L1210 cell culture screen at 100 uM Maximum cell kill in a 72-h period r; type: cell-based; conditions: mouse, L1210 cells; read-out: Inhibition; method in brief: as §1

Compound: O=c1[nH]c(=O)n(C2CCCS2(=O)=O)cc1F (configuration not stated)
- cytotoxicity at 72 h, 100 µM [1]: 92%
- cytotoxicity at 72 h, 10 µM [2]: 85%
- T/C (P388 [3]): 119%
- cytotoxicity at 72 h, 1 µM [4]: 59.2%
- Average survived (P388 [5]): 12.17 days

Compound: O=c1[nH]c(=O)n(C2CCCS2)cc1F (configuration not stated)
- T/C (P388 [6]): 100%
- cytotoxicity at 72 h, 100 µM [1]: 68.5%
- cytotoxicity at 72 h, 10 µM [2]: 52.5%
- cytotoxicity at 72 h, 1 µM [4]: 16.9%
- Average survived (P388 [5]): 10.17 days

Compound: O=c1[nH]c(=O)n(C2CCC[S+]2[O-])cc1F (configuration not stated)
- T/C (P388 [6]): 143%
- cytotoxicity at 72 h, 100 µM [1]: 84.5%
- cytotoxicity at 72 h, 10 µM [2]: 82.9%
- cytotoxicity at 72 h, 1 µM [4]: 64.9%
- Average survived (P388 [5]): 14.5 days

Compound: O=C1CCCC1n1cc(F)c(=O)[nH]c1=O (configuration not stated)
- cytotoxicity at 72 h, 100 µM [1]: 65.5%
- cytotoxicity at 72 h, 10 µM [2]: 49.1%
- cytotoxicity at 72 h, 1 µM [4]: 40%
- Average survived (P388 [5]): 10.5 days
- T/C (P388 [7]): 103%

Compound: O=c1[nH]c(=O)n([C@H]2C[C@H](O)[C@@H](CO)O2)cc1F [FLOXURIDINE]
- T/C (P388 [6]): 149%
- Average survived (P388 [5]): 15.17 days

Compound: O=c1[nH]cc(F)c(=O)[nH]1 [FLUOROURACIL]
- T/C (P388 [6]): 173%
- cytotoxicity at 72 h, 100 µM [1]: 90.3%
- cytotoxicity at 72 h, 10 µM [2]: 81.2%
- cytotoxicity at 72 h, 1 µM [4]: 79.8%
- Average survived (P388 [5]): 17.6 days

Compound: O=c1[nH]c(=O)n(C2CCCO2)cc1F (configuration not stated) [TEGAFUR]
- T/C (P388 [6]): 98%
- cytotoxicity at 72 h, 10 µM [2]: 67.5%
- cytotoxicity at 72 h, 1 µM [4]: 17.2%
- Average survived (P388 [5]): 10 days
- cytotoxicity at 72 h, 100 µM [8]: 81.8%
